In ChEMBL document CHEMBL4689842, “EUbOPEN Chemogenomics Library wave 1” (2021):

Test system: U2OS
Test: Multiplex assay against U2OS
Format: toxicity, cell-based
Settings: human
Outline: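 Cells were classed with CellPathfinder machine-learning gating, first as Hoechst high-intensity objects or normal cells, then (normal cells) as healthy, pyknosed or fragmented nuclei, and finally (pyknosed cells) as mitotic or apoptotic. Staining of live cells at seeding used Hoechst33342, BioTracker Green Microtubule Cytoskeleton Dye, MitoTracker Red and Annexin V Alexa Fluor 680, with imaging on a CQ1 microscope at 37°C and 5% CO2 after compound addition. Tubulin, mitochondrial-mass and membrane-permeability phenotypes are per cents of healthy-nucleus cells.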

[1] = 12 h, 1 µM, compound concentration 1 uM, replicate 1
[2] = 12 h, 1 µM, compound concentration 1 uM, replicate 2
[3] = 12 h, 10 µM, compound concentration 10 uM, replicate 1
[4] = 12 h, 10 µM, compound concentration 10 uM, replicate 2
[5] = 24 h, 1 µM, compound concentration 1 uM, replicate 1
[6] = 24 h, 1 µM, compound concentration 1 uM, replicate 2
[7] = 24 h, 10 µM, compound concentration 10 uM, replicate 1
[8] = 24 h, 10 µM, compound concentration 10 uM, replicate 2

Compound: CN(C)CCOc1ccc(-c2nc(-c3ccncc3)c(-c3ccc4c(c3)CC/C4=N\O)[nH]2)cc1 [SB590885]
- Population Apoptotic (%) [1]: 72%
- Population Fragmented Nuclei (%) [1]: 22%
- Population Healthy Nuclei (%) [1]: 42%
- Population Hoechst High Intensity Objects (%) [1]: 9%
- Population Membrane Permeable-Phenotype (%) [1]: 45%
- Population Mitochondria Different-Phenotype (%) [1]: 30%
- Population Mitotic Cells (%) [1]: 27%
- Population Normal (%) [1]: 90%
- Population Pyknosed Nuclei (%) [1]: 34%
- Population Tubulin-Different-Phenotype (%) [1]: 54%
- Total Cell Count [1]: 200
- Population Apoptotic (%) [2]: 88%
- Population Fragmented Nuclei (%) [2]: 41%
- Population Healthy Nuclei (%) [2]: 34%
- Population Hoechst High Intensity Objects (%) [2]: 15%
- Population Membrane Permeable-Phenotype (%) [2]: 38%
- Population Mitochondria Different-Phenotype (%) [2]: 28%
- Population Mitotic Cells (%) [2]: 11%
- Population Normal (%) [2]: 84%
- Population Pyknosed Nuclei (%) [2]: 23%
- Population Tubulin-Different-Phenotype (%) [2]: 51%
- Total Cell Count [2]: 155
- Population Apoptotic (%) [3]: 42%
- Population Fragmented Nuclei (%) [3]: 5%
- Population Hoechst High Intensity Objects (%) [3]: 3%
- Population Membrane Permeable-Phenotype (%) [3]: 11%
- Population Mitochondria Different-Phenotype (%) [3]: 23%
- Population Mitotic Cells (%) [3]: 57%
- Population Normal (%) [3]: 96%
- Population Pyknosed Nuclei (%) [3]: 7%
- Population Tubulin-Different-Phenotype (%) [3]: 26%
- Total Cell Count [3]: 149
- Population Apoptotic (%) [4]: 37%
- Population Fragmented Nuclei (%) [4]: 6%
- Population Healthy Nuclei (%) [4]: 87%
- Population Hoechst High Intensity Objects (%) [4]: 10%
- Population Membrane Permeable-Phenotype (%) [4]: 14%
- Population Mitochondria Different-Phenotype (%) [4]: 28%
- Population Mitotic Cells (%) [4]: 62%
- Population Normal (%) [4]: 89%
- Population Pyknosed Nuclei (%) [4]: 5%
- Population Tubulin-Different-Phenotype (%) [4]: 33%
- Total Cell Count [4]: 78
- Population Apoptotic (%) [5]: 85%
- Population Fragmented Nuclei (%) [5]: 15%
- Population Healthy Nuclei (%) [5]: 38%
- Population Hoechst High Intensity Objects (%) [5]: 19%
- Population Membrane Permeable-Phenotype (%) [5]: 34%
- Population Mitochondria Different-Phenotype (%) [5]: 34%
- Population Mitotic Cells (%) [5]: 14%
- Population Normal (%) [5]: 80%
- Population Pyknosed Nuclei (%) [5]: 45%
- Population Tubulin-Different-Phenotype (%) [5]: 37%
- Total Cell Count [5]: 280
- Population Apoptotic (%) [6]: 91%
- Population Fragmented Nuclei (%) [6]: 35%
- Population Healthy Nuclei (%) [6]: 25%
- Population Hoechst High Intensity Objects (%) [6]: 21%
- Population Membrane Permeable-Phenotype (%) [6]: 33%
- Population Mitochondria Different-Phenotype (%) [6]: 41%
- Population Mitotic Cells (%) [6]: 8%
- Population Normal (%) [6]: 78%
- Population Pyknosed Nuclei (%) [6]: 38%
- Population Tubulin-Different-Phenotype (%) [6]: 30%
- Total Cell Count [6]: 196
- Population Apoptotic (%) [7]: 44%
- Population Fragmented Nuclei (%) [7]: 5%
- Population Healthy Nuclei (%) [7]: 90%
- Population Hoechst High Intensity Objects (%) [7]: 2%
- Population Membrane Permeable-Phenotype (%) [7]: 12%
- Population Mitochondria Different-Phenotype (%) [7]: 21%
- Population Mitotic Cells (%) [7]: 55%
- Population Normal (%) [7]: 97%
- Population Pyknosed Nuclei (%) [7]: 3%
- Population Tubulin-Different-Phenotype (%) [7]: 30%
- Total Cell Count [7]: 144
- Population Apoptotic (%) [8]: 50%
- Population Fragmented Nuclei (%) [8]: 7%
- Population Healthy Nuclei (%) [8]: 89%
- Population Hoechst High Intensity Objects (%) [8]: 7%
- Population Membrane Permeable-Phenotype (%) [8]: 8%
- Population Mitochondria Different-Phenotype (%) [8]: 38%
- Population Mitotic Cells (%) [8]: 50%
- Population Normal (%) [8]: 92%
- Population Tubulin-Different-Phenotype (%) [8]: 37%
- Total Cell Count [8]: 80

Compound: N#Cc1cnc(Nc2cc(NC[C@H]3CNCCO3)c(C(F)(F)F)cn2)cn1 [SRA-737]
- Population Apoptotic (%) [1]: 18%
- Population Fragmented Nuclei (%) [1]: 0%
- Population Healthy Nuclei (%) [1]: 89%
- Population Hoechst High Intensity Objects (%) [1]: 6%
- Population Membrane Permeable-Phenotype (%) [1]: 7%
- Population Mitochondria Different-Phenotype (%) [1]: 14%
- Population Mitotic Cells (%) [1]: 81%
- Population Normal (%) [1]: 93%
- Population Pyknosed Nuclei (%) [1]: 9%
- Population Tubulin-Different-Phenotype (%) [1]: 26%
- Total Cell Count [1]: 249
- Population Apoptotic (%) [2]: 16%
- Population Fragmented Nuclei (%) [2]: 4%
- Population Healthy Nuclei (%) [2]: 90%
- Population Hoechst High Intensity Objects (%) [2]: 9%
- Population Membrane Permeable-Phenotype (%) [2]: 10%
- Population Mitochondria Different-Phenotype (%) [2]: 18%
- Population Mitotic Cells (%) [2]: 83%
- Population Normal (%) [2]: 90%
- Population Pyknosed Nuclei (%) [2]: 4%
- Population Tubulin-Different-Phenotype (%) [2]: 30%
- Total Cell Count [2]: 142
- Population Apoptotic (%) [3]: 50%
- Population Fragmented Nuclei (%) [3]: 5%
- Population Healthy Nuclei (%) [3]: 87%
- Population Hoechst High Intensity Objects (%) [3]: 4%
- Population Membrane Permeable-Phenotype (%) [3]: 11%
- Population Mitochondria Different-Phenotype (%) [3]: 9%
- Population Mitotic Cells (%) [3]: 50%
- Population Normal (%) [3]: 95%
- Population Pyknosed Nuclei (%) [3]: 6%
- Population Tubulin-Different-Phenotype (%) [3]: 15%
- Total Cell Count [3]: 193
- Population Apoptotic (%) [4]: 23%
- Population Fragmented Nuclei (%) [4]: 4%
- Population Healthy Nuclei (%) [4]: 85%
- Population Hoechst High Intensity Objects (%) [4]: 9%
- Population Membrane Permeable-Phenotype (%) [4]: 15%
- Population Mitochondria Different-Phenotype (%) [4]: 7%
- Population Mitotic Cells (%) [4]: 76%
- Population Normal (%) [4]: 90%
- Population Pyknosed Nuclei (%) [4]: 10%
- Population Tubulin-Different-Phenotype (%) [4]: 16%
- Total Cell Count [4]: 143
- Population Apoptotic (%) [5]: 5%
- Population Fragmented Nuclei (%) [5]: 0%
- Population Membrane Permeable-Phenotype (%) [5]: 5%
- Population Mitochondria Different-Phenotype (%) [5]: 12%
- Population Mitotic Cells (%) [5]: 94%
- Population Pyknosed Nuclei (%) [5]: 5%
- Population Tubulin-Different-Phenotype (%) [5]: 31%
- Total Cell Count [5]: 330
- Population Apoptotic (%) [6]: 0%
- Population Fragmented Nuclei (%) [6]: 2%
- Population Healthy Nuclei (%) [6]: 93%
- Population Hoechst High Intensity Objects (%) [6]: 3%
- Population Membrane Permeable-Phenotype (%) [6]: 6%
- Population Mitochondria Different-Phenotype (%) [6]: 23%
- Population Mitotic Cells (%) [6]: 100%
- Population Normal (%) [6]: 96%
- Population Pyknosed Nuclei (%) [6]: 4%
- Population Tubulin-Different-Phenotype (%) [6]: 38%
- Total Cell Count [6]: 179
- Population Apoptotic (%) [7]: 18%
- Population Fragmented Nuclei (%) [7]: 4%
- Population Healthy Nuclei (%) [7]: 88%
- Population Hoechst High Intensity Objects (%) [7]: 4%
- Population Membrane Permeable-Phenotype (%) [7]: 8%
- Population Mitochondria Different-Phenotype (%) [7]: 10%
- Population Mitotic Cells (%) [7]: 81%
- Population Normal (%) [7]: 95%
- Population Pyknosed Nuclei (%) [7]: 6%
- Population Tubulin-Different-Phenotype (%) [7]: 19%
- Total Cell Count [7]: 243
- Population Apoptotic (%) [8]: 50%
- Population Fragmented Nuclei (%) [8]: 5%
- Population Healthy Nuclei (%) [8]: 87%
- Population Hoechst High Intensity Objects (%) [8]: 8%
- Population Mitochondria Different-Phenotype (%) [8]: 19%
- Population Mitotic Cells (%) [8]: 50%
- Population Normal (%) [8]: 91%
- Population Tubulin-Different-Phenotype (%) [8]: 12%
- Total Cell Count [8]: 168
